The source of these data is ChEMBL document CHEMBL4400527, “Development of bioactive gemcitabine-D-Lys6-GnRH prodrugs with linker-controllable drug release rate and enhanced biopharmaceutical profile” (Eur J Med Chem, 2019).

For orientation: pIC50 means the IC50 on a negative log10 scale, so that one unit is a factor of ten.

pIC50: −log10 of the molar value.

Data set [1] deals with T1, Gonadotropin-releasing hormone receptor (Homo sapiens, UniProt P30968).
T1 sequence (P30968 whole entry): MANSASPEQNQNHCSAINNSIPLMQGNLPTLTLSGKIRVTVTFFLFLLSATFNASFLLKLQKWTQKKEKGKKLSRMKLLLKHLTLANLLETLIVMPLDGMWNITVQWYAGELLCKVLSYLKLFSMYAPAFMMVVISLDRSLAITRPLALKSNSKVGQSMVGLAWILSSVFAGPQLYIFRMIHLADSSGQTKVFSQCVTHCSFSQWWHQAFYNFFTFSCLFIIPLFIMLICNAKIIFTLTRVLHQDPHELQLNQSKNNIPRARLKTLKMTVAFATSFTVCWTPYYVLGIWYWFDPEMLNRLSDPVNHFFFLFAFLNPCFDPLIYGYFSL
The data set is described as follows: Displacement of [125I]-D-Tyr6-His5-GnRH from recombinant human GnRH receptor expressed in HEK293 cell membrane measured after 16 to 19 hrs by gamma counting method. It counts as cell membranes. The gist of the method: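 Membranes from HEK 293 cells stably expressing human GnRH-R were incubated with 100,000-120,000 cpm [¹²⁵I]-D-Tyr⁶-His⁵-GnRH plus increasing conjugate concentrations. Buffer was 25 mM HEPES, 1 mM CaCl₂, 10 mM MgCl₂, 0.5% BSA, pH 7.4, final volume 0.2 mL, 4 °C for 16-19 h. Samples filtered on PEI-soaked GF/C, washed with ice-cold Tris-HCl and gamma counted. Nonspecific binding defined with 1000 nM triptorelin.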
(In general: Loss of bound radioactivity is the signal in a displacement assay; it reports binding, not function.)

The subject of another data set is DU-145. Description: Antiproliferative activity against human DU145 cells measured after 72 hrs by MTT assay. The format is functional, cell-based. As to conditions: DU-145, 72 h. The gist of the method: (§1)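 Cells (RPMI for DU145, PC3, MDA-MB-231; DMEM for MCF7; 10% FBS, 37 °C, 5% CO₂) plated at 5 x 10³/well. After 24 h, medium replaced with compound at 10-40,000 nM for 72 h. MTT 0.3 mg/mL in PBS for 3 h, formazan dissolved in DMSO, OD at 570 nm with 690 nm reference. IC50 from four-parameter logistic fit; three experiments in triplicate.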
For orientation: Tetrazolium dyes change colour on reduction, which living cells bring about.

The next data set has as its system MDA-MB-231. Description: Antiproliferative activity against human MDA-MB-231 cells measured after 72 hrs by MTT assay. It counts as functional, cell-based. As to conditions: MDA-MB-231, 72 h. Summed up:
as §1

For another data set, the system named is PC-3. Description: Antiproliferative activity against human PC3 cells measured after 72 hrs by MTT assay. It counts as functional, cell-based. The settings on record: PC-3, 72 h. Summed up: as §1
For a further data set, the system named is MCF7. The data set is described as follows: Antiproliferative activity against human MCF7 cells measured after 72 hrs by MTT assay. It counts as functional, cell-based. The settings on record: MCF7, 72 h. The gist of the method: as §1
A short description of data set [2]: Prodrug activation in human DU145 cells assessed as gemcitabine release at 10 uM measured after 8 hrs by LC-MS/MS analysis. It counts as cell-based. As to conditions: du-145, 8 h. Summed up: (§2)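 DU145 cells seeded at 2 x 10⁶ cells/well and exposed to 10 µΜ compound for 1, 4 or 8 h. Medium removed, cells washed twice with ice-cold PBS, lysed in ice-cold MeCN-water (3:2) by scraping, then vortexed, sonicated and spun 3 min at 16,060 g. Conjugate, gemcitabine and dFdU quantified per 10⁶ cells.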

Data set [3] in a line: Stability of the compound in RPMI medium at 1 uM measured after 72 hrs by LC-MS/MS analysis. It counts as physicochemical. The gist of the method: (§3)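 Conjugates at 1 µΜ incubated at 37 °C in RPMI with 10% FBS and 1% P/S. Triplicate samples taken at 0, 1, 2, 4, 8, 24, 48 and 72 h, mixed with initial mobile phase, stored at -80 °C. Analysed by LC-MS/MS.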
A short description of data set [4]: Stability of the compound in human plasma at 1 ug/ml measured up to 4 hrs by LC-MS/MS analysis. The format is ADME, cell-free. Summed up:
(§4)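 Human plasma spiked with conjugate at 1 µg/mL. Triplicate 50 µL samples taken at 0, 0.08, 0.5, 1 and 4 h, mixed with 150 µL acetonitrile and stored at -80 °C. Intact conjugate and released gemcitabine followed.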

A short description of data set [5]: Drug level in C57BL/6N mouse blood at 10 mg/kg, ip measured after 15 mins by LC-MS/MS analysis. The format is ADME, organism-based. The settings on record: whole blood, read-out: Drug uptake. The gist of the method:
(§5)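 Male C57BL/6N mice, 8-12 weeks old, fasted overnight (n = 5/group), given conjugate 10 mg/kg (6.3 µmol/kg) IP in saline. Serial tail bleeds of 10 µL at 0.25, 0.5, 1, 2, 4, 6 and 8 h into 0.1 M citric acid, pH 4.5. Stored at -80 °C, processed by protein precipitation and evaporation. Conjugate, gemcitabine and dFdU measured.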

A short description of data set [6]: Prodrug activation in C57BL/6N mouse blood assessed as dFdU release at 10 mg/kg, ip measured up to 8 hrs by LC-MS/MS analysis. The format is organism-based. The settings on record: in vivo. Summed up:
as §5

Data set [7] in a line: Prodrug activation in human DU145 cells assessed as dFdU release at 10 uM measured after 8 hrs by LC-MS/MS analysis. It counts as cell-based. The settings on record: du-145, 8 h. Summed up:
as §2

A short description of data set [8]: Prodrug activation in human plasma assessed as gemcitabine release at 1 ug/ml measured up to 4 hrs by LC-MS/MS analysis. The format is cell-free. Summed up: as §4
The nature of data set [9]: AUC (1 to 8 hrs) in human DU145 cells assessed per million cells at 10 uM by LC-MS/MS analysis. Also on record: time 1-8 hr, dose 10 uM. As to conditions: du-145, 10 µM. The format is ADME, cell-based. Summed up:
as §2

Data set [10] can be described thus: Drug level in C57BL/6N mouse blood at 10 mg/kg, ip measured after 30 mins by LC-MS/MS analysis. It counts as ADME, organism-based. As to conditions: whole blood, read-out: Drug uptake. Summed up:
as §5

Data set [11] is described as follows: Cmax in human DU145 cells assessed per million cells at 10 uM measured after 4 hrs by LC-MS/MS analysis. It counts as ADME, cell-based. Also on record: dose 10 uM. As to conditions: du-145, 4 h. The gist of the method:
as §2

A short description of data set [12]: Prodrug activation in C57BL/6N mouse blood assessed as gemcitabine release at 10 mg/kg, ip measured after 30 mins by LC-MS/MS analysis. The format is organism-based. As to conditions: in vivo, 0.5 h. The gist of the method: as §5
Data set [13] can be described thus: Stability of the compound in RPMI medium assessed as compound degradation at 1 uM measured <24 hrs by LC-MS/MS analysis. It counts as physicochemical. The settings on record: read-out: Drug degradation. The gist of the method:
as §3

Data set [14] can be described thus: Prodrug activation in C57BL/6N mouse blood assessed as gemcitabine release at 10 mg/kg, ip measured up to 8 hrs by LC-MS/MS analysis. As to conditions: in vivo. It counts as organism-based. Summed up:
as §5

Data set [15] in a line: Prodrug activation in C57BL/6N mouse blood assessed as dFdU release at 10 mg/kg, ip measured after 1 hr by LC-MS/MS analysis. It counts as organism-based. The settings on record: in vivo. Summed up: as §5

Turning to `CC(C)C[C@H](NC(=O)[C@@H](CCCCN)NC(=O)[C@H](Cc1ccc(O)cc1)NC(=O)[C@H](CO)NC(=O)[C@H](Cc1c[nH]c2ccccc12)NC(=O)[C@H](Cc1cnc[nH]1)NC(=O)[C@@H]1CCC(=O)N1)C(=O)N[C@@H](CCCNC(=N)N)C(=O)N1CCC[C@H]1C(=O)NCC(N)=O`, the pIC50 was 7.98 in data set [1]; under 4.40 in the data set on DU-145; under 4.40 in the data set with MDA-MB-231; under 4.40 with PC-3; under 4.40 in the data set with MCF7.

For `CC(C)C[C@H](NC(=O)[C@@H](CCCCNC(=O)OC[C@H]1O[C@@H](n2ccc(N)nc2=O)C(F)(F)[C@@H]1O)NC(=O)[C@H](Cc1ccc(O)cc1)NC(=O)[C@H](CO)NC(=O)[C@H](Cc1c[nH]c2ccccc12)NC(=O)[C@H](Cc1cnc[nH]1)NC(=O)[C@@H]1CCC(=O)N1)C(=O)N[C@@H](CCCNC(=N)N)C(=O)N1CCC[C@H]1C(=O)NCC(N)=O`, the Drug metabolism result in data set [2], in data set [6], in [7] and in data set [8] was “Metabolite_Notdetected” throughout. Moreover, the Stability entry in [3] and in data set [4] was “Stable” each time. Moreover, the pIC50 is 9.16 in data set [1]; under 4.40 in the data set on DU-145; under 4.40 in the data set on MDA-MB-231; under 4.40 with PC-3; 6.21 in the data set on MCF7. The concentration at 0.25 h in data set [5] was found to be 4000 ng/mL. The AUC in data set [9] worked out at 62.8 ng/10^6 cells × hr. In addition, the concentration at 0.5 h in data set [10] came to 4000 ng/mL.

As to `CC(C)C[C@H](NC(=O)[C@@H](CCCCNC(=O)O[C@@H]1[C@@H](CO)O[C@@H](n2ccc(N)nc2=O)C1(F)F)NC(=O)[C@H](Cc1ccc(O)cc1)NC(=O)[C@H](CO)NC(=O)[C@H](Cc1c[nH]c2ccccc12)NC(=O)[C@H](Cc1cnc[nH]1)NC(=O)[C@@H]1CCC(=O)N1)C(=O)N[C@@H](CCCNC(=N)N)C(=O)N1CCC[C@H]1C(=O)NCC(N)=O`, the Drug metabolism entry in [2], in data set [6], in data set [7] and in data set [8] was “Metabolite_Notdetected” in each case. Also, the Stability entry in data set [3] and in [4] was “Stable” in each case. In addition, the negative-log IC50 (pIC50) in data set [1] was 9.96; in the data set on DU-145, 5.01; in the data set on MDA-MB-231, under 4.40; in the data set with PC-3, under 4.40; with MCF7, 6.35. Also, the concentration at 0.25 h in [5] came out at 4000 ng/mL. Moreover, in [11], the Cmax is listed as 15 ng/10^6 cells in 4 h. The AUC in [9] is listed as 88.7 ng/10^6 cells × hr. Moreover, the concentration at 0.5 h in data set [10] is 5000 ng/mL.

On to `Nc1ccn([C@@H]2O[C@H](CO)[C@@H](O)C2(F)F)c(=O)n1` [GEMCITABINE], for which the pIC50 in the data set with DU-145 was 6.67; in the data set with MDA-MB-231, 5.80; in the data set on PC-3 it was 6.38; in the data set with MCF7 it was 7.42. Besides, the concentration at 0.5 h in data set [10] is 3 ng/mL.

For the compound `CC(C)C[C@H](NC(=O)[C@@H](CCCCNC(=O)CCCCCNC(=O)CCC(=O)OC[C@H]1O[C@@H](n2ccc(N)nc2=O)C(F)(F)[C@@H]1O)NC(=O)[C@H](Cc1ccc(O)cc1)NC(=O)[C@H](CO)NC(=O)[C@H](Cc1c[nH]c2ccccc12)NC(=O)[C@H](Cc1cnc[nH]1)NC(=O)[C@@H]1CCC(=O)N1)C(=O)N[C@@H](CCCNC(=N)N)C(=O)N1CCC[C@H]1C(=O)NCC(N)=O`, the Drug metabolism result in data set [2] was “Metabolite_Detected”; in [12] it was 300 ng/mL; in data set [7], “Metabolite_Notdetected”; in data set [8], “Metabolite_Detected”; in [14], “Metabolite_Detected”; in [15], 500 ng/mL. In addition, the Stability entry in data set [4] is “Unstable”. Also, the negative-log IC50 (pIC50) in data set [1] was 8.62; in the data set with DU-145 it was 6.16; in the data set on MDA-MB-231, 5.62; with PC-3, 6.03; in the data set with MCF7, 7.26. In addition, in data set [13], the degraded at 24 h, 1 µM was 100%. The Cmax in data set [11] is 8 ng/10^6 cells. The AUC in data set [9] was determined as 38.6 ng/10^6 cells × hr.
